# In ChEMBL document CHEMBL1133667, “A structure-affinity relationship study on derivatives of N-[2-[4-(4-Chlorophenyl)piperazin-1-yl]ethyl]-3-methoxybenzamide, a high-affinity and selective D(4) receptor ligand” (J Med Chem, 2000):
# Key:
# [1] = molecular target: T1, Adrenergic receptor alpha-1 (Rattus norvegicus) (UniProt P15823+P23944+P43140); experiment: (§1) Tested in vitro for % inhibition against alpha-1 adrenergic receptor; type: protein assay; design: concentration or dose not given beside the values; conditions: concentration not given here
# How it was run: (§2)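 Drug at 10^-5–10^-11 M, 50 min at 25 °C. Filtered on GF/B filters presoaked in 0.5% polyethylenimine. Nonspecific binding with 1 µM prazosin. Percentage inhibition of specific binding reported at the stated concentration.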
# D(2) dopamine receptor [2] = molecular target: T2, D(2) dopamine receptor (Homo sapiens, UniProt P14416); experiment: In vitro binding affinity at human Dopamine receptor D2 (long) by [3H]spiroperidol displacement.
# T2 sequence (P14416 whole entry): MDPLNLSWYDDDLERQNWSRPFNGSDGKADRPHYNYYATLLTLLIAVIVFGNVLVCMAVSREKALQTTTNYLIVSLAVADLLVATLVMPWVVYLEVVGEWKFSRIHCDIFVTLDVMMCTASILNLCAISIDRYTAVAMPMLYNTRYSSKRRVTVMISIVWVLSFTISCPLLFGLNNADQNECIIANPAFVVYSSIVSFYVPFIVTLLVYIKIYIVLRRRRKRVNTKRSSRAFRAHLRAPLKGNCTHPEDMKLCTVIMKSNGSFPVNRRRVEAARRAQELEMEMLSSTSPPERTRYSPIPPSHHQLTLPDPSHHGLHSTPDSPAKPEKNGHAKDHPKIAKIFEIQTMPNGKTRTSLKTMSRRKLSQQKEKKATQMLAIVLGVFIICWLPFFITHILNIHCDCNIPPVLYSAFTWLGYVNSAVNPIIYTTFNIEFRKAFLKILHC
# [3] = molecular target: T3, Adrenergic receptor alpha-1 (Rattus norvegicus, UniProt P15823+P23944+P43140); experiment: In vitro binding affinity towards alpha-1 adrenergic receptor by using [3H]prazosin in rat brain cortex membranes.; type: cell membranes
# T3 sequence (P15823 whole entry): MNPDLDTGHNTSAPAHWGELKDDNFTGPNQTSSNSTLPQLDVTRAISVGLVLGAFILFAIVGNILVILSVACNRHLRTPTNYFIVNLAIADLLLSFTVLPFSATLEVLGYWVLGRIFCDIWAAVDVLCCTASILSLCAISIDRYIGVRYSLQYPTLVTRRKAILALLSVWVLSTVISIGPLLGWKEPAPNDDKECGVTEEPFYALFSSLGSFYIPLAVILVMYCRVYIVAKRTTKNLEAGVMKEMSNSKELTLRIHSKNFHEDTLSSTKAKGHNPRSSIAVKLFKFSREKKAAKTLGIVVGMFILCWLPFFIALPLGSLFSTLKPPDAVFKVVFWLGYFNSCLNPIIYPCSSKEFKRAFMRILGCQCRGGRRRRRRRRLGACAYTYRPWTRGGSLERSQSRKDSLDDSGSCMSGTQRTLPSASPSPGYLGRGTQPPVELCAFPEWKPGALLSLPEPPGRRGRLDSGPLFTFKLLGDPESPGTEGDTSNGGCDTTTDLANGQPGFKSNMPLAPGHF
# T3 sequence (P23944 whole entry): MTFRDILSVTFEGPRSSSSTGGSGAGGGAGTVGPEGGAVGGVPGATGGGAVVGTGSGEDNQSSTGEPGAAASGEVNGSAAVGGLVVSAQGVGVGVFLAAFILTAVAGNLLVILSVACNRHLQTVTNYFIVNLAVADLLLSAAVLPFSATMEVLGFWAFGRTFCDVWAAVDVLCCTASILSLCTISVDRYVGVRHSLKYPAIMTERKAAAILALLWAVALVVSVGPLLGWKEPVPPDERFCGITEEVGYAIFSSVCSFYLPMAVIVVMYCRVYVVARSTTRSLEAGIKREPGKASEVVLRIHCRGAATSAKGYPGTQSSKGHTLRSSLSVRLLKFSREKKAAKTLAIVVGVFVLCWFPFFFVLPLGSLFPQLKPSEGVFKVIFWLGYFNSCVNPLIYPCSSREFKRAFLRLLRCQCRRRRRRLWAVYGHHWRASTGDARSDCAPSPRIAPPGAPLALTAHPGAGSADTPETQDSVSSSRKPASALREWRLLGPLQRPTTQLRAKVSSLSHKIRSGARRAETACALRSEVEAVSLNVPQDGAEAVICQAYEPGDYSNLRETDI
# T3 sequence (P43140 whole entry): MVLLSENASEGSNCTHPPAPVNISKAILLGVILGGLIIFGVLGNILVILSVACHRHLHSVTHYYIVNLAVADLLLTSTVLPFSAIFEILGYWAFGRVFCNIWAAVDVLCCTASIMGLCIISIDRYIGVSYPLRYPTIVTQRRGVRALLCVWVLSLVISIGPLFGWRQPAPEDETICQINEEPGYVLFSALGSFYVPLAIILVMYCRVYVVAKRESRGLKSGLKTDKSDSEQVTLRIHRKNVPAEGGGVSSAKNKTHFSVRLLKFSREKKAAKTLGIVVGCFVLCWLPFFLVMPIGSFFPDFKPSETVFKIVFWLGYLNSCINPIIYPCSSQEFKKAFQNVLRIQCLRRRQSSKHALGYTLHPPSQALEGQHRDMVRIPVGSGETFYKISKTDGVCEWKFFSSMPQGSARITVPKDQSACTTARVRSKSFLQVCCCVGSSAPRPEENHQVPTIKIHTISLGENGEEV
# D(4) dopamine receptor = molecular target: T4, D(4) dopamine receptor (Homo sapiens, UniProt P21917); experiment: In vitro binding affinity at human Dopamine receptor D4.4 by [3H]YM-09151-2 displacement.
# T4 sequence (P21917 whole entry): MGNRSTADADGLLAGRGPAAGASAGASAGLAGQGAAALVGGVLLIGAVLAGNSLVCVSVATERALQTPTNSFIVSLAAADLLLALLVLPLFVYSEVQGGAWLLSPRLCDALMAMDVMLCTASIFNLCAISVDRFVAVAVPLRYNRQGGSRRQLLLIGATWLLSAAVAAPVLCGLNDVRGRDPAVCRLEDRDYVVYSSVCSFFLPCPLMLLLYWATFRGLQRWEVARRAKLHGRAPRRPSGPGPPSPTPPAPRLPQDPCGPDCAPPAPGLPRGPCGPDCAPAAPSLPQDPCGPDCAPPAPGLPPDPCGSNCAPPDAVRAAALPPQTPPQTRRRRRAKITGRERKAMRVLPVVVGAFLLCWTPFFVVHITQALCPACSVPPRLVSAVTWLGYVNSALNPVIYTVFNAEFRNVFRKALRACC
# [4] = molecular target: T5, 5-hydroxytryptamine receptor 1A (Rattus norvegicus, UniProt P19327); experiment: In vitro binding affinity at 5-hydroxytryptamine receptor 1A receptor in rat hippocampal membranes by [3H]8-OH-DPAT displacement.; type: cell membranes, Hippocampus
# T5 sequence (P19327 whole entry): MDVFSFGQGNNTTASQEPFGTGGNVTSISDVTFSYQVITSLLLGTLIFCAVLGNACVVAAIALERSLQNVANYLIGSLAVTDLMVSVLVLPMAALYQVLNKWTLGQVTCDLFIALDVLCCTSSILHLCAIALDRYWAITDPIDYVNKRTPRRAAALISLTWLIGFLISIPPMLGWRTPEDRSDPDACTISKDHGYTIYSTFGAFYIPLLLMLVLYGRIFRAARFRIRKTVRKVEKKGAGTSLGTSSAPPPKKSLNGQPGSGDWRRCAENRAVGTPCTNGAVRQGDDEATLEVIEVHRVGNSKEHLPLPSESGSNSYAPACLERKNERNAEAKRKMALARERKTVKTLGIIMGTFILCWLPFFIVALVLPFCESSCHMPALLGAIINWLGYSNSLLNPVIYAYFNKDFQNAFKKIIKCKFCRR
# [5] = molecular target: T1, Adrenergic receptor alpha-1 (Rattus norvegicus); experiment: Tested in vitro for %inhibition against alpha-1 adrenergic receptor; type: protein assay; conditions: concentration not given here; how it was run: as §2
# D(2) dopamine receptor [6] = molecular target: T2, D(2) dopamine receptor; experiment: In vitro binding affinity towards human Dopamine receptor D2L, using [3H]spiroperidol radioligand in Sf9 baculovirus expression.
# [7] = molecular target: T6, 5-hydroxytryptamine receptor 1A (Rattus norvegicus) (UniProt P19327); experiment: Tested in vitro for % inhibition against (serotonin)5-HT 1A receptor.; conditions: concentration not given here
# T6 sequence (whole entry): T5 sequence (P19327 whole entry)
# [8] = molecular target: T1, Adrenergic receptor alpha-1 (Rattus norvegicus); experiment: as §1; type: protein assay; conditions: concentration not given here; how it was run: as §2
Compound,inhibition [1] [%],Ki (D(2) dopamine receptor [2]) [nM],Ki [3] [nM],Ki (D(4) dopamine receptor) [nM],Ki [4] [nM],inhibition [5] [%],Ki (D(2) dopamine receptor [6]) [nM],inhibition [7] [%],inhibition [8] [%]
COc1cccc2c1CCCC2NCCN1CCN(c2ccc(Cl)cc2)CC1.Cl.Cl (stereo unspecified),27,3180,> 850,32,821,,,,
COc1cccc(C(=O)CCCCCN2CCN(c3ccc(Cl)cc3)CC2)c1,,> 850,678,280,45,,,,
COc1cccc(CCCCN2CCN(c3ccc(Cl)cc3)CC2)c1,,2740,> 850,204,514,25,,,
COc1cccc2c1CCCC2CCCN1CCN(c2ccc(Cl)cc2)CC1 (stereo unspecified),34,3400,> 850,416,105,,,,
COc1cccc(CNCCN2CCN(c3ccc(Cl)cc3)CC2)c1,12,5000,> 850,23,> 850,,,,
COc1cccc2c1CCN(CCN1CCN(c3ccc(Cl)cc3)CC1)C2=O,,,631,42,451,,3170,,
COc1ccc2c(c1)C(=O)N(CCN1CCN(c3ccc(Cl)cc3)CC1)CC2,33,3960,> 850,141,11,,,,
COc1cccc(C(=O)CCCN2CCN(c3ccc(Cl)cc3)CC2)c1,,2550,908,4,183,,,,
COc1ccc2c(c1)C(NCCN1CCN(c3ccc(Cl)cc3)CC1)CCC2 (stereo unspecified),37,262,> 850,46,> 850,,,,
COc1ccc2c(c1)C(CCCN1CCN(c3ccc(Cl)cc3)CC1)CCC2 (stereo unspecified),19,980,> 850,391,708,,,,
COc1cccc(C(=O)N(C)CCN2CCN(c3ccc(Cl)cc3)CC2)c1,,> 850,> 850,180,> 850,,,18,22
COc1cccc(NC(=O)CCN2CCN(c3ccc(Cl)cc3)CC2)c1,,282,303,42,859,,,,
COc1cccc(C(=O)CCCCN2CCN(c3ccc(Cl)cc3)CC2)c1,,> 850,146,21,37,,,,
